Four compounds from ChEMBL document CHEMBL1145383, “Synthesis of stable and potent delta/mu opioid peptides: analogues of H-Tyr-c[D-Cys-Gly-Phe-D-Cys]-OH by ring-closing metathesis” (J Med Chem, 2007) can be followed below.

Assay [1] concerns the target Delta-type opioid receptor (Mus musculus, UniProt P32300). The assay is described as follows: Agonist activity at delta opioid receptor in mouse vas deferens assessed as inhibition of electrically-evoked muscle contraction. In kind it is functional, tissue-based. In outline:
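Mouse vas deferens from male ICR mice (25–30 g), bathed in oxygenated (95% O2/5% CO2) magnesium-free Krebs bicarbonate at 37 °C. Tension 0.5 g, stimulated transmurally at 0.1 Hz with 2.0 ms pulses at supramaximal voltage. Agonist contact 3 min, then rinse and 8 min recovery. IC50 from Hill fit of mean data, n ≥ 4 tissues.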

Assay [2] has as its target Mu-type opioid receptor (Cavia porcellus, UniProt P97266). Nature of the assay: Agonist activity at mu opioid receptor in isolated guinea pig ileum assessed as inhibition of electrically-evoked myenteric muscle contraction. In kind it is functional, tissue-based. Summed up: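 Longitudinal muscle-myenteric plexus from male Hartley guinea pigs (150–400 g), in oxygenated (95% O2/5% CO2) Krebs bicarbonate at 37 °C. Tension 1 g, transmural stimulation at 0.1 Hz with 0.4 ms pulses at supramaximal voltage. Agonist left 3 min, then washout and 8 min re-equilibration. IC50 by nonlinear least-squares Hill fit of mean data from at least four tissues.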

The target in assay [3] is Kappa-type opioid receptor (Cavia porcellus, UniProt P41144). The assay is described as follows: Displacement of [3H]U-69593 from kappa opioid receptor in guinea pig brain membrane. In kind it is cell membranes.
Sequence of Kappa-type opioid receptor (P41144 whole entry): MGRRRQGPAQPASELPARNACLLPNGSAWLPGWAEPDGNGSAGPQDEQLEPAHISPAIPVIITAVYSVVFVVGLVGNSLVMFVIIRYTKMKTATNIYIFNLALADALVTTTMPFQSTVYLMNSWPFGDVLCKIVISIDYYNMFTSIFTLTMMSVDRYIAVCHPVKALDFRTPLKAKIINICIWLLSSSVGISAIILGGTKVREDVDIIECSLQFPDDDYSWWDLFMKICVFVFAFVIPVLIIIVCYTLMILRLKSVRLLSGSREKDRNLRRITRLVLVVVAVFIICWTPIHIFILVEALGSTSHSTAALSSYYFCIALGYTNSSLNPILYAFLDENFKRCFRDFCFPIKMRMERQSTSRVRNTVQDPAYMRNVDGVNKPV
The target of assay [4] is T1, Delta-type opioid receptor (Homo sapiens, UniProt P41143). Nature of the assay: Agonist activity at human delta opioid receptor by [35S]GTP-gamma-S binding assay. In kind it is functional. In outline: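 Cells expressing hDOR were incubated with increasing test concentrations plus 0.1 nM [35S]GTPγS, in duplicate, for 90 min at 30 °C. Reaction stopped by vacuum filtration through GF/B filters pretreated with assay buffer. Filters washed four times with ice-cold 15 mM Tris/120 mM NaCl, pH 7.4, and bound label counted by liquid scintillation after overnight extraction.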
T1 sequence (P41143 whole entry): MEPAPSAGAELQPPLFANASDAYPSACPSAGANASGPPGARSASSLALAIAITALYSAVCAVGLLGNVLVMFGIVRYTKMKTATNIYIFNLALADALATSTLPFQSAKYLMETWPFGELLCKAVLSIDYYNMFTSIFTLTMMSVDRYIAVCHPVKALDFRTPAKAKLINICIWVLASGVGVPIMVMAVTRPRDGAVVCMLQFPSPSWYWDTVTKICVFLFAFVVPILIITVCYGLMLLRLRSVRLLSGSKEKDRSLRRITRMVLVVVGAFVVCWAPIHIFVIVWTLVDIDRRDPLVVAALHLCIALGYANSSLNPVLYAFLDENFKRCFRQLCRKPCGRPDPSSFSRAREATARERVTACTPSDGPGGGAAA

Assay [5] has as its target T1, Delta-type opioid receptor. The assay is described as follows: Agonist activity at human delta opioid receptor by [35S]GTP-gamma-S binding assay relative to control. In kind it is functional.
For assay [6], the target named is T2, Mu-type opioid receptor (Homo sapiens, UniProt P35372). The assay is described as follows: Agonist activity at human mu opioid receptor by [35S]GTP-gamma-S binding assay. In kind it is functional.
T2 sequence (P35372 whole entry): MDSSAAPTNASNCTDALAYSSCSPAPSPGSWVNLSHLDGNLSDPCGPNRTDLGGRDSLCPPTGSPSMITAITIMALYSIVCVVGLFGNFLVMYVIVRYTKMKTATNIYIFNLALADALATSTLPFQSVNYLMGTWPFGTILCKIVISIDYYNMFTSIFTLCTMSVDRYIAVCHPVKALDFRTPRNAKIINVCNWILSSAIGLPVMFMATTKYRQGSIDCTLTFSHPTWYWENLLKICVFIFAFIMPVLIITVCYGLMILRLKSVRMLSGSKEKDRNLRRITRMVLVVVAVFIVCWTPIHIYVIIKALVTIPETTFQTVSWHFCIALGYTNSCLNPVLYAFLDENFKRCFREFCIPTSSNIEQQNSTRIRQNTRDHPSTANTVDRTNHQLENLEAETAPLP
The target in assay [7] is T2, Mu-type opioid receptor. Nature of the assay: Agonist activity at human mu opioid receptor by [35S]GTP-gamma-S binding assay relative to control. In kind it is functional.

Sequence of Mu-type opioid receptor (Cavia porcellus, UniProt P97266) (P97266 whole entry): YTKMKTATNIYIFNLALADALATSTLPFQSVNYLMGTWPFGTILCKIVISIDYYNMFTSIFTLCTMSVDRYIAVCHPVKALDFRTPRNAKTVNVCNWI
Sequence of Delta-type opioid receptor (Mus musculus, UniProt P32300) (P32300 whole entry): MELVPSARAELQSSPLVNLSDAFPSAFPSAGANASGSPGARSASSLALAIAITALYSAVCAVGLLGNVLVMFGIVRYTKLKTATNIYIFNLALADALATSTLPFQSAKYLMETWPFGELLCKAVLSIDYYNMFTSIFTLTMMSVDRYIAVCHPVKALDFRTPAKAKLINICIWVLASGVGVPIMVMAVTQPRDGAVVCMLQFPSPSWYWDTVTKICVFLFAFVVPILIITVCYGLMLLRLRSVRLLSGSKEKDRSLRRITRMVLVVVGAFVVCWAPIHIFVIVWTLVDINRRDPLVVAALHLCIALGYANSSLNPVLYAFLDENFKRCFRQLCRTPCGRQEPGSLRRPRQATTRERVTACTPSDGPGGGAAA

Regarding `N[C@@H](Cc1ccc(O)cc1)C(=O)N[C@@H]1C/C=C/C[C@H](C(=O)O)NC(=O)[C@H](Cc2ccccc2)NC(=O)CNC1=O`, the IC50 was 0.76 nM in assay [1] and 5.2 nM at Mu-type opioid receptor [2]. In assay [3], the inhibition constant (Ki) stood at 74.8 nM. Besides, the EC50 was found to be 0.88 nM in assay [4] and 2.65 nM at Mu-type opioid receptor [6]. Moreover, the Emax in assay [5] came out at 128%; at Mu-type opioid receptor [7], 70%.

On to `C=CC[C@@H](NC(=O)[C@H](Cc1ccccc1)NC(=O)CNC(=O)[C@@H](CC=C)NC(=O)[C@@H](N)Cc1ccc(O)cc1)C(=O)O`, for which the figures for the IC50 (in assay [1]; at Mu-type opioid receptor [2]) were 5.7 nM and 34 nM, respectively. The compound further gave a Ki in assay [3] of 3870 nM.

Take `N[C@@H](Cc1ccc(O)cc1)C(=O)N[C@@H]1C/C=C\C[C@H](C(=O)O)NC(=O)[C@H](Cc2ccccc2)NC(=O)CNC1=O`: the figures for the IC50 (in assay [1]; at Mu-type opioid receptor [2]) were 0.59 nM and 5.3 nM, respectively. The inhibitory constant (Ki) in assay [3] is 576 nM. Besides, the half-maximal effective concentration (EC50) in assay [4] came to 0.83 nM; on Mu-type opioid receptor [6], 2.35 nM. For the same compound, the maximal effect (Emax) in assay [5] turned out to be 121%; on Mu-type opioid receptor [7] it was 65%.

For the compound `N[C@@H](Cc1ccc(O)cc1)C(=O)N[C@@H]1CCCC[C@H](C(=O)O)NC(=O)[C@H](Cc2ccccc2)NC(=O)CNC1=O`, the half-inhibitory concentration (IC50) in assay [1] is 3.4 nM; on Mu-type opioid receptor [2] it was 59 nM. Further, the Ki in assay [3] was 3960 nM.
